# In paper PMC4987129 (Leukemia, 2015):
# Legend:
# cancer cell lines = experiment: Anti-proliferation, comparison of BMX-IN-1 with QL-X-138; format: cell-based; details: Supplemental Table 3
# RV-1 = experiment: Anti-proliferation assay; format: cell-based
# Outline: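 RV-1 cells grown in DMEM with 10% FBS and 1% penicillin-streptomycin, seeded at 2500–3000/well for 12 h, then exposed to test compound at various concentrations for 72 h. Viability read by CellTiter-Glo luminescence and normalized to DMSO controls. Values are the mean of three independent measurements, with standard error <20%, and GI50 was derived by curve fitting.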
# DU-145 = experiment: Anti-proliferation assay; format: cell-based
# HCT-116 = experiment: Anti-proliferation assay; format: cell-based
# HeLa = experiment: Anti-proliferation assay; format: cell-based
# K562 = experiment: Anti-proliferation assay; format: cell-based
# TMD8 = experiment: Anti-proliferation assay; format: cell-based
# U2932 = experiment: Anti-proliferation assay; format: cell-based
# Ramos = experiment: Anti-proliferation assay; format: cell-based; details: B-lymphoma, 72 hours
# OCI-AML3 = experiment: Anti-proliferation assay; format: cell-based, human
# SKM-1 = experiment: Anti-proliferation assay; format: cell-based, human; details: SKM-1, AML; 72 hours
# NOMO-1 = experiment: Anti-proliferation assay; format: cell-based, human
# NB4 = experiment: Anti-proliferation assay; format: cell-based, human; details: NB4, AML; 72 hours
# HEL = experiment: Anti-proliferation assay; format: cell-based
# U937 = experiment: Anti-proliferation assay; format: cell-based; details: U937, AML; 72 hours
# NALM6 = experiment: Anti-proliferation assay; format: cell-based, human; details: NALM6, ALL; 72 hours
# MEC-1 = experiment: Anti-proliferation assay; format: cell-based; details: MEC-1, CLL; 72 hours
# MEC-2 = experiment: Anti-proliferation assay; format: cell-based; details: MEC-2, CLL; 72 hours
# Hs 505.T = experiment: Anti-proliferation assay; format: cell-based; details: CLL, 72 hours
# REC-1 = experiment: Anti-proliferation assay; format: cell-based; details: REC-1, MCL; 72 hours
# Ramos cells = experiment: Signaling pathway effect examination; format: cell-based
# Outline: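 Ramos cells in RPMI with 10% FBS were treated with serially diluted test compound for 4 h. Cells were then harvested and lysed, and phosphorylation in the lysates was assessed by western blotting.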
# mTOR = details: read-out: IC50, mTOR; biochemical; cited from earlier work
# MNK1 = MNK1 (Homo sapiens, UniProt Q9BUB5); details: cited from earlier work
# BTK = BTK (Homo sapiens, UniProt Q06187); details: cited from earlier work
# Sequence of BTK (Q06187 whole entry): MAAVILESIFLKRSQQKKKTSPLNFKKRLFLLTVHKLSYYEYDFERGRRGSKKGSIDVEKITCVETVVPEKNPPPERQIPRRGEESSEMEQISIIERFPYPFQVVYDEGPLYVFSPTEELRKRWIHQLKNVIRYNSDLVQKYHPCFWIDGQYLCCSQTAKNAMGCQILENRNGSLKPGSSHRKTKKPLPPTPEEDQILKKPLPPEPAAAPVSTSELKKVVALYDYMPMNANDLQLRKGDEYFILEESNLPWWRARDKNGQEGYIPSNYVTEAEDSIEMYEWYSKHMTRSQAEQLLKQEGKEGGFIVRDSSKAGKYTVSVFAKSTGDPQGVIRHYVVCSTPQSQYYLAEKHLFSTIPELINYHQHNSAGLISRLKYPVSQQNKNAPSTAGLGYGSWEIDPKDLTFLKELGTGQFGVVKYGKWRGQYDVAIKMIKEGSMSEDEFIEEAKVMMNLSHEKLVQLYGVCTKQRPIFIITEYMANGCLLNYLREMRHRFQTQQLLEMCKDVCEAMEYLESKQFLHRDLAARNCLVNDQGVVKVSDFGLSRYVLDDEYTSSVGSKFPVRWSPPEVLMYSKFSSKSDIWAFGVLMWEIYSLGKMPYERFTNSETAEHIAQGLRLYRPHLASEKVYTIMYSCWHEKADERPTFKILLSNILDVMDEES
# Sequence of MNK1 (Q9BUB5 1-424 isoform Q9BUB5-2): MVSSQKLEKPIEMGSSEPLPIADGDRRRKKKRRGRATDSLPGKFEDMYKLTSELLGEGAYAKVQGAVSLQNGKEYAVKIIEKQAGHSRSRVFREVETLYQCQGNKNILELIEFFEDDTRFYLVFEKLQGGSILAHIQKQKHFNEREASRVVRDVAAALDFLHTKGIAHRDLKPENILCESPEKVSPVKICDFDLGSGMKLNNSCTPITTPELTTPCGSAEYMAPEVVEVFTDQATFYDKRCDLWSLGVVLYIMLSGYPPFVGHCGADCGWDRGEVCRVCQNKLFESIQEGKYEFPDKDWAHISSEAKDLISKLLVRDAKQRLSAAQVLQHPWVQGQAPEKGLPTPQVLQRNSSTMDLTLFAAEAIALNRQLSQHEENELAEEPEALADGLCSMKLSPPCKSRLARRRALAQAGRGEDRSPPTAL
compound,measurement,setting,value
C=CC(=O)Nc1cc(-n2c(=O)ccc3cnc4ccc(-c5ccc(NS(C)(=O)=O)cc5)cc4c32)ccc1C [BMX-IN-1],anti-proliferation activity in comparison to QL-X-138,cancer cell lines,weaker anti-proliferation activity
CC(=O)C1=C(O)C=C2Oc3c(C(N)=O)c(O)cc(O)c3[C@]2(C)C1=O [Cercosporamide],GI50,"RV-1; RV-1, Prostate, 72 hours",> 10 µM
same,GI50,"DU-145; DU-145, Prostate, 72 hours",> 10 µM
same,GI50,"HCT-116; HCT-116, Colon, 72 hours",> 10 µM
same,GI50,"HeLa; Cervical, 72 hours",> 10 µM
same,GI50,"K562; K562, CML, 72 hours",> 10 µM
same,GI50,"TMD8; TMD8, DLBCL, 72 hours",> 10 µM
same,GI50,"U2932; U2932, DLBCL, 72 hours",> 10 µM
same,GI50,Ramos,> 10 µM
same,GI50,"OCI-AML3; OCI-AML3, AML, 72 hours",> 10 µM
same,GI50,SKM-1,> 10 µM
same,GI50,"NOMO-1; NOMO-1, AML, 72 hours",> 10 µM
same,GI50,NB4,> 10 µM
same,GI50,"HEL; AML, 72 hours",> 10 µM
same,GI50,U937,3.9 µM
same,GI50,NALM6,> 10 µM
same,GI50,MEC-1,> 10 µM
same,GI50,MEC-2,> 10 µM
same,GI50,Hs 505.T,> 10 µM
same,GI50,REC-1,> 10 µM
same,effect on MNK phosphorylation,Ramos cells; 4 hours,did not affect
same,effect on phosphorylation of eIF4E S209,Ramos cells; at a concentration of 1 μM,suppressed
C=CC(=O)N1CCC[C@@H](n2nc(-c3ccc(Oc4ccccc4)cc3)c3c(N)ncnc32)C1 [PCI-32765],GI50,"RV-1; RV-1, 72 h",> 10 µM
same,GI50,"DU-145; Homo sapiens, DU-145, 72 h",> 10 µM
same,GI50,"HCT-116; Homo sapiens, HCT-116, 72 h",> 10 µM
same,GI50,"HeLa; Homo sapiens, 72 h",> 10 µM
same,GI50,"K562; Homo sapiens, K562, 72 h",> 10 µM
same,GI50,"TMD8; Homo sapiens, TMD8, 72 h",0.002 µM
same,GI50,"U2932; Homo sapiens, U2932, 72 h",> 10 µM
same,GI50,"OCI-AML3; Homo sapiens, OCI-AML-3, 72 h",> 10 µM
same,GI50,"NOMO-1; Homo sapiens, NOMO-1, 72 h",> 10 µM
same,GI50,"HEL; Homo sapiens, 72 h",4 µM
same,effect on MNK phosphorylation,Ramos cells; 4 hours,did not affect
same,effect on phosphorylation of PLCγ2 Y1217,Ramos cells; 4 hours,strongly blocked
"Nc1ccc(-c2ccc3ncc4ccc(=O)n(-c5cccc(C(F)(F)F)c5)c4c3c2)cn1 [Torin2, 9-(6-aminopyridin-3-yl)-1-(3-(trifluoromethyl)phenyl)benzo[h][1,6]naphthyridin-2(1H)-one]",IC50,mTOR,0.00025 µM
same,activity against MNK1,MNK1,no apparent activity
same,activity against BTK,BTK,no apparent activity
